Compound activity as filed in PubChem BioAssay.
The list is not random: actives were taken first. Their share in the collection is about 3.7%.
MC4R antagonist: MC4R antagonists of cAMP signaling, primary screen, cell-based, TR-FRET, antagonist arm of biased-ligand search. Melanocortin receptor 4 (Homo sapiens), P32245. MC4R-expressing cells, MTII-stimulated cAMP, LANCE TR-FRET. inhibition, % at 6.5 µM. actives 0.48% (n = 360,000). AID 540295, 2011;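 active = inhibition above its plate's cutoff, the mean of tested wells on that plate plus 3 SD, cut at about 29% in these data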;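 note: 0% = Melanotan II alone and 100% = Melanotan II plus saturating MCL0020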
Target sequence (P32245 whole entry, looked up): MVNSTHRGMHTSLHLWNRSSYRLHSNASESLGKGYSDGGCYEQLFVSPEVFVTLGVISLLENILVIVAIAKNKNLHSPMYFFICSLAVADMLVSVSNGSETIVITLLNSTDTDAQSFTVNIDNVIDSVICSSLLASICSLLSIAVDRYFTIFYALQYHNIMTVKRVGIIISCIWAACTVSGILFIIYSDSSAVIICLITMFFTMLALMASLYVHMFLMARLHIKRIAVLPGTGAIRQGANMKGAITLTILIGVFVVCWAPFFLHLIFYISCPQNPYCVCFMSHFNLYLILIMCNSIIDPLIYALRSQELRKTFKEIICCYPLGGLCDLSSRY
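System: U2OS-MC4R stable cell line; Technique: Eu-cAMP/anti-cAMP TR-FRET, emission 671 nm; Repeats: single well per compound; Also added: Melanotan II; Dosing: one concentration, 6.5 µM nominal; Schedule: 30-min compound, 1-h challenge, 1-h detection, room temperature.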
Myeloid diff MLP: induction of myeloid progenitor differentiation, primary screen, cell-based, flow cytometry, MLPCN library; actives 1% (n = 360,000); calls only at 10 µM; ER-HoxA9 myeloid progenitors, lysozyme-GFP differentiation;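 active = normalized GFP-positive differentiation at or above the plate's own cutoff, the solvent-only control mean plus 3 SD; inconclusive = no clear call, values can overlap the other calls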;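 note: cells exposed to compound for four days before flow analysis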
MC4R ag barr: MC4R agonists recruiting beta-arrestin, primary screen, cell-based, luminescence, agonist arm of biased-ligand search; actives 0.98% (n = 360,000); activation, % at 8.9 µM; U2OS MC4R beta-arrestin complementation; percent of melanotan II response, DMSO zero; Melanocortin receptor 4 (Homo sapiens), P32245;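 active = activation above a per-plate cutoff, the mean activation of sample wells on that plate plus 3 SD, cut at about 8% in these data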
EBI2 block: EBI2 receptor antagonists, beta-arrestin recruitment, primary screen, cell-based, luminescence, 7a,25-OHC stimulation, uHTS; actives 0.81% (n = 360,000); G-protein coupled receptor 183 (Homo sapiens), P32249; inhibition, % at 5 µM; 7a,25-OHC stimulated; in the data active = inhibition above about 38%;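 note: enzyme fragment complementation signal reports receptor beta-arrestin coupling in cells; 0% = agonist plus DMSO wells and 100% = wells without agonist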
Target sequence (P32249 whole entry, looked up, the tested form may be a part): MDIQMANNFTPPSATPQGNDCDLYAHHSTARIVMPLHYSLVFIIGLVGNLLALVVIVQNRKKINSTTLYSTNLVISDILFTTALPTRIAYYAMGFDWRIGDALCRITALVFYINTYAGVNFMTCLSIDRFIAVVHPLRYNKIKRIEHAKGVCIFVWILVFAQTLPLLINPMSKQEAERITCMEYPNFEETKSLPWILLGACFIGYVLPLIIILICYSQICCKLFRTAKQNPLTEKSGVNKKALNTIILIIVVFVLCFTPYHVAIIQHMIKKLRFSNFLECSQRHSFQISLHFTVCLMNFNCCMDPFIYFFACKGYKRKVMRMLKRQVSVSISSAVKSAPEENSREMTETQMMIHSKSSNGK
Exocytosis inh: LAMP-1 surface exposure blockers, TALL-104 cells – cell-based, flow cytometry, MLPCN library, primary screen; TALL-104 LAMP-1 surface exposure; cells stimulated with thapsigargin and PMA; inhibition, % at 10 µM; actives 0.66% (n = 360,000);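 active = inhibition above about 55%, limit read from the data; inconclusive = no clear call, values can overlap the other calls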
EBI2 conf: EBI2 antagonist hit retest, beta-arrestin, confirmation, cell-based, single concentration, luminescence, 7a,25-OHC stimulation. shares compounds with EBI2 block. 7a,25-OHC antagonism. inhibition, % at 5 µM. actives 29% (n = 2,400);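 active = inhibition of at least 50%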
EBI2 ag: EBI2 agonist activity of antagonist hits, confirmation, counter-screen for EBI2 antagonist project, cell-based, single concentration, agonist mode, luminescence; shares compounds with EBI2 block; EBI2-expressing cells, 60 min; 0% vehicle, 100% 7α,25-dihydroxycholesterol control; activation, % at 5 µM; 2,400 tested, under 10 active; AID 652000, 2013;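 active = activation of at least 50%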
bGal counter: E. coli beta-galactosidase enzyme inhibition, confirmation, counter-screen for EBI2 antagonist project, biochemical, luminescence, single concentration. actives 1% (n = 2,400). inhibition, % at 5 µM. AID 652176, 2013. shares compounds with EBI2 block. purified beta-galactosidase, luminescent Galacton Star, 15 min;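 active = replicate-average signal at least 3 plate SD below neutral wells, shown as high inhibition, flagging enzyme-inhibiting false positives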;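 note: 0% = DMSO wells with enzyme and 100% = wells lacking enzyme; higher means stronger loss of beta-gal luminescence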
Granule exo CP1: inhibitors of lytic granule exocytosis, confirmation, TALL-104 cells, flow cytometry, Cherry Pick01. shares compounds with Exocytosis inh. LAMP-1 externalization; stimulated with PMA plus thapsigargin. inhibition, % at 10 µM. actives 11% (n = 1,500). AID 651954, 2012; in the data active = inhibition above about 60%;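 note: 0% = stimulated vehicle wells and 100% = unstimulated wells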
* hit, by the source's call; i = inactive; ? = inconclusive; / = no result shown; + = active, no number.

SMILES | MC4R antagonist | Myeloid diff MLP | MC4R ag barr | EBI2 block | Exocytosis inh | EBI2 conf | EBI2 ag | bGal counter | Granule exo CP1
COC(=O)c1sccc1NC(=O)Nc1ccc(C)c(C)c1 | 5 | i | -1 | 8 | 1 | / | / | / | /
COc1ccc2c(c1)c(CC(=O)Nc1ccccc1OC)c(C)n2C(=O)c1ccc(Cl)cc1 | 10 | i | -1 | 21 | -3 | / | / | / | /
Cc1ccc(CN(C)C(=O)COC(=O)CSc2ccc([N+](=O)[O-])cc2)cc1 | 8 | i | 1 | -8 | 10 | / | / | / | /
CC1Cc2ccccc2N1C(=O)CO/N=C/c1ccccc1OC(F)F (stereo not given) | 19 | i | 0 | 7 | 1 | / | / | / | /
Cc1ccc(NC(=O)C2CCCN2C(=O)OCc2ccccc2)c(O)c1 (stereo not given) | 0 | i | -1 | 9 | 0 | / | / | / | /
COc1ccc(C(C)=O)cc1CN1C(=O)C(C)ON=C1c1cccc(C(F)(F)F)c1 (stereo not given) | 8 | i | 2 | 6 | -4 | / | / | / | /
CN(Cc1ccccc1)C(=O)CN1CCN(S(=O)(=O)c2ccccc2F)CC1 | 0 | i | 2 | -7 | -8 | / | / | / | /
O=C(NCCc1ccccc1)c1oc2ccccc2c1COc1ccccc1 | 23 | i | 0 | 45* | 5 | 33 | 2 | -4 | /
CN(C)S(=O)(=O)c1cccc(-c2nn(-c3ccccc3)cc2/C=C(/C#N)C(=O)NCc2ccco2)c1 | -2 | i | -1 | 33 | 7 | / | / | / | /
Cc1ccc[n+](CC(=O)/C=C2\N(C)c3ccccc3C2(C)C)c1 | 6 | i | -1 | -12 | 0 | / | / | / | /
CCN1CCc2c(sc(NC(=O)c3ccc(C(=O)c4ccccc4)cc3)c2C(N)=O)C1 | -1 | i | -4 | 21 | 12 | / | / | / | /
CC(Sc1nc2cc([N+](=O)[O-])ccc2n1-c1ccc(F)cc1)C(=O)NCc1ccc2c(c1)OCO2 (stereo not given) | 8 | i | 1 | 54* | 88* | 33 | -2 | 9 | -5
Cc1c([C@@H]2C[C@H]3CN(Cc4cccc(Cl)c4)C(=O)[C@]34CCCN24)cnn1C | 15 | i | -1 | 5 | 78* | / | / | / | -3
O=C(CSC1CN(C(c2ccccc2)c2ccccc2)C1)N/N=C/c1ccccc1 | 10 | i | -1 | 49* | 12 | 35 | -1 | -10 | /
O=C1C=C(O)c2cccc(O)c2C1=O | 6 | i | -1 | -18 | 0 | / | / | / | /
O=C(CN(c1ccccc1)S(=O)(=O)c1ccccc1)NCCSc1nc2ccccc2s1 | -2 | i | 4 | 59* | 48 | 53* | 1 | -3 | /
CCOC(=O)C1(CCOc2ccccc2)CCN(Cc2ccc3c(c2)OCCO3)CC1 | -1 | i | -1 | 8 | 83* | / | / | / | -3
CCCCn1c(-c2nonc2NC(=O)c2ccccc2Cl)nc2ccccc21 | 6 | + | -1 | 44* | 77* | 10 | 0 | -12 | -14
Cn1c(=O)c2c(ncn2CC(=O)Nc2cc(S(=O)(=O)N3CCCCC3)ccc2Cl)n(C)c1=O | -3 | i | -1 | 16 | -1 | / | / | / | /
COc1ccc(N(CC(=O)NCCOc2ccccc2)S(=O)(=O)c2ccc(C)cc2)cc1 | 2 | i | 1 | 87* | 78* | 64* | 1 | 2 | -12
CCn1c(SCC(=O)NNC(=O)c2ccc(C)cc2)nnc1-c1ccco1 | 1 | i | -1 | 80* | 0 | 50 | -1 | -18 | /
O=S(=O)(NC1=NCCCCC1)c1ccc(F)cc1F | 3 | i | -3 | -6 | 0 | / | / | / | /
Cc1ccc(/C=C\c2nccc3c2[nH]c2ccccc23)cc1 | 9 | + | 6 | 74* | 75* | 46 | -1 | -8 | 4
Cc1c(C(=O)Nc2ccccc2)sc2nc(-c3ccccc3)cn12 | 13 | i | 2 | 44* | 12 | 31 | 2 | 1 | /
COC(=O)c1cccc(NC(=O)c2cc3ccccc3o2)c1 | 0 | i | 1 | 44* | 9 | 32 | -1 | -2 | /
SMILES | MC4R antagonist | Myeloid diff MLP | MC4R ag barr | EBI2 block | Exocytosis inh | EBI2 conf | EBI2 ag | bGal counter | Granule exo CP1
CCCCn1c2ccc(C)cc2c2nnc(SCCN3CCCCC3)nc21 | 15 | i | 1 | 69* | 11 | 28 | 0 | 2 | /
Fc1ccc(/C=C\c2nccc3c2[nH]c2ccccc23)cc1 | 0 | i | 5 | 49* | 83* | 29 | -1 | -9 | 93*
CCc1ccc(CN(Cc2cccnc2)C(=O)/C=C/c2ccc(OC)cc2)cc1 | 1 | + | 1 | 62* | 61* | 27 | -1 | -3 | -14
CC(C)NC(=O)N(C)C[C@H]1Oc2ncc(Br)cc2C(=O)N([C@H](C)CO)C[C@@H]1C | 4 | i | -1 | -4 | -5 | / | / | / | /
O=C(/C=C/c1ccccc1)N1CCN(Cc2nc3ccccc3c(=O)[nH]2)CC1 | 2 | i | -1 | 72* | 0 | 75* | 0 | 5 | /
COCCNC(=O)C(c1ccc(C)cc1)N(Cc1ccco1)C(=O)CCC(=O)Nc1ccccn1 (stereo not given) | -2 | i | 0 | -1 | -10 | / | / | / | /
O=C(NCc1ccccc1)NC(=O)c1ccccc1F | 0 | i | -1 | 3 | -1 | / | / | / | /
O=C(/C=C/c1cccs1)N1CCN(c2ccccc2F)CC1 | 0 | i | -1 | 50* | 5 | 52* | 0 | 7 | /
O=C(CSc1nc(NS(=O)(=O)c2ccccc2)cc(=O)[nH]1)Nc1ccccc1C(F)(F)F | 3 | i | -1 | 1 | -6 | / | / | / | /
C1=C\CCC2(OCCO2)C2(CC/1)OCCO2 | 3 | i | -2 | -10 | -2 | / | / | / | /
CCC(=O)N1c2ccc(S(=O)(=O)NCCc3ccc(OC)c(OC)c3)cc2CC1C (stereo not given) | 13 | i | 1 | -3 | 16 | / | / | / | /
